According to ChEMBL document CHEMBL4118031, “Halogenated Compounds from Directed Fermentation of Penicillium concentricum, an Endophytic Fungus of the Liverwort Trichocolea tomentella” (J Nat Prod, 2017):

How the values were obtained:
[1] = system: MCF7; experiment: Cytotoxicity against human MCF7 cells after 3 days by sulforhodamine B assay; assay type: functional, cell-based; settings: MCF7, 72 h
Procedure, shortened: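 Antiproliferative assay on MCF-7 breast cancer cells following a published protocol, with camptothecin as the positive control.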

[2] = system: HT-29; experiment: Cytotoxicity against human HT-29 cells after 3 days by sulforhodamine B assay; assay type: functional, cell-based; settings: HT-29, 72 h
Procedure, shortened: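 Antiproliferative assay on HT-29 colon cancer cells following a protocol from earlier work, with paclitaxel as the positive control.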

Compound | IC50 [1] | IC50 [2]
COc1cc(O)c2c(=O)c3c(C)cc(O)cc3oc2c1 | > 20 µM | > 20 µM
COC1=CC(=O)C[C@@H](C)[C@]12Oc1cc(OC)cc(OC)c1C2=O | > 20 µM | > 20 µM
COC1=CC(=O)C=C(C)[C@]12Oc1cc(OC)cc(OC)c1C2=O | > 20 µM | > 20 µM
O=C(OCCO)c1ccccc1 | > 20 µM | > 20 µM
O=C1C(CO)=C[C@@H](O)[C@@H](O)[C@@H]1Br | 9.7 µM | –
O=C1C(CO)=C[C@@H](O)[C@@H](O)[C@@H]1Cl | > 20 µM | –
OCc1cc(O)cc(Cl)c1O | 14.9 µM | –
OCc1cc(O)cc(Br)c1O | 8.4 µM | –
O=C1C(CO)=C[C@@H](O)[C@@H](O)[C@H]1Cl | > 20 µM | –
COc1cc(O)c(C(=O)c2c(C)cc(O)cc2OC)c(O)c1 | > 20 µM | > 20 µM
COc1cc(O)c(C(=O)c2c(C)cc(O)cc2OC)c(O)c1Cl | > 20 µM | > 20 µM
O=C1C(CO)=C[C@@H](O)[C@@H](O)[C@H]1Br | 9.7 µM | –
Cc1cc(O)cc2oc3cc(Cl)cc(O)c3c(=O)c12 | > 20 µM | –
COc1cc(O)c2c(=O)c3c(C)cc(O)c(O)c3oc2c1 | > 20 µM | > 20 µM
OCC(O)c1ccccc1 (racemic) | > 20 µM | > 20 µM
Cc1cc(O)cc2oc(=O)c3c(O)cc(O)cc3c12 [ALTERNARIOL] | > 20 µM | > 20 µM
CC[C@@]1(O)C(=O)OCc2c1cc1n(c2=O)Cc2cc3ccccc3nc2-1 [CAMPTOTHECIN] | 0.073 µM | –
O=C1C(CO)=C[C@@H](O)[C@H]2O[C@@H]12 [EPOXYDON] | 5.7 µM | 14.1 µM
OCc1cc(O)ccc1O [GENTISYL ALCOHOL] | 17.1 µM | 6.4 µM
COC1=CC(=O)C[C@@H](C)[C@]12Oc1c(Cl)c(OC)cc(OC)c1C2=O [GRISEOFULVIN] | 13.9 µM | > 20 µM
Cc1cc(O)cc2oc3cc(O)cc(O)c3c(=O)c12 [NORLICHEXANTHONE] | > 20 µM | > 20 µM
CC(=O)O[C@H]1C(=O)[C@@]2(C)[C@H]([C@H](OC(=O)c3ccccc3)[C@]3(O)C[C@H](OC(=O)[C@H](O)[C@@H](NC(=O)c4ccccc4)c4ccccc4)C(C)=C1C3(C)C)[C@]1(OC(C)=O)CO[C@@H]1C[C@@H]2O [PACLITAXEL] | – | 0.0014 µM
